Jurkat NFkB inh = lowers PMA/ionomycin-induced NF-kB signal in Jurkat cells | PMA/ionomycin-induced NF-kB luciferase reporter, luminescence | inhibition, % at 4 µM | actives 0.53% (n = 330,000) | AID 435003; in the data active = inhibition above about 50%
Mdm2-MdmX inh = human Mdm2/MdmX binding inhibition; O15151+Q00987; actives 3% (n = 330,000); inhibition, % at 8 µM; SaOS-2 split-luciferase Mdm2/MdmX complementation, luminescence;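 active = inhibition of at least 50% at 8 µM in the primary screen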
Target sequence (O15151 whole entry, looked up): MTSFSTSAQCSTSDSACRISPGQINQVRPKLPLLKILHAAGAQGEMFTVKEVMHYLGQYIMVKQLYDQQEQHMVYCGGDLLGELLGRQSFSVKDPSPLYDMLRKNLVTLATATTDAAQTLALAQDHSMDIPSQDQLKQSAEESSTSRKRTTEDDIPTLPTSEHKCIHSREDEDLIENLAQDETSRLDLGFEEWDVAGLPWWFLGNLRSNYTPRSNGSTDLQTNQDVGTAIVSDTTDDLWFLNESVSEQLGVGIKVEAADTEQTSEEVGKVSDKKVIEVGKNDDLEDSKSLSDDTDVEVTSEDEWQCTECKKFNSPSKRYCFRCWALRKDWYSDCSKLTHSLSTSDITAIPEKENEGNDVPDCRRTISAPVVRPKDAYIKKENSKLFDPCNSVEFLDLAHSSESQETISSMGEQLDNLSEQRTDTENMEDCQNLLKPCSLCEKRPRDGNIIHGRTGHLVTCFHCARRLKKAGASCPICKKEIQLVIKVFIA
Target sequence (Q00987 whole entry, looked up): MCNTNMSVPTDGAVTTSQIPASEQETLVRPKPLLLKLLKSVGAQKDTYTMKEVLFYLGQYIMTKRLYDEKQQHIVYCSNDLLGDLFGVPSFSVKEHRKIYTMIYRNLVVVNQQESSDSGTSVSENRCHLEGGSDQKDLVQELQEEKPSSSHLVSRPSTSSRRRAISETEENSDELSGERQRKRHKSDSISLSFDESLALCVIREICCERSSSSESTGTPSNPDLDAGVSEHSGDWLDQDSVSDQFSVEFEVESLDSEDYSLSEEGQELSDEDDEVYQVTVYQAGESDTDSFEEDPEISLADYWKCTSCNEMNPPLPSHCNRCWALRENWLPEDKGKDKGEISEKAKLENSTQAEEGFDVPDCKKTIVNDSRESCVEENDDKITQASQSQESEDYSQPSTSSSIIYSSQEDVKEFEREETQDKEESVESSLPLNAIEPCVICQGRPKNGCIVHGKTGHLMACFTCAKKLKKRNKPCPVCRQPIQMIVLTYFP
697 NFkB inh = lowers PMA/ionomycin-induced NF-kB signal in 697 B cells. 697 B-cell NF-kB luciferase reporter, 16 h. inhibition, % at 4 µM. actives 0.33% (n = 330,000). AID 435022; in the data active = inhibition above about 35%
aSyn UTR inh = 5' untranslated region of α-synuclein, MLPCN primary screen; alpha-synuclein 5'UTR reporter, inhibitor activity; inhibition, % (tested at 7.5 µM); actives 0.82% (n = 300,000); AID 1813; in the data active = inhibition above about 60%;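 note: H4 neuroglioblastoma cells stably carrying SNCA 5'UTR luciferase fusion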
IMP-1 inh-1 = inhibitors of Pseudomonas aeruginosa IMP-1 metallo-beta-lactamase; actives 0.45% (n = 290,000); purified IMP-1, nitrocefin hydrolysis, epi-absorbance fluorescence; AID 1556; inhibition, % at 5.6 µM;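 active = inhibition above the mean plus 3 SD of all compounds in the same screening run, cut at about 4.5% in these data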
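System: Purified recombinant IMP-1 metallo-beta-lactamase enzyme | Measured by: Fluorescence quenching readout, ex 480/em 530 nm | Replication: Singlicate | Incubation: 15 min preincubation plus 25 min reaction at 25 °C | Evaluation: Percent inhibition from optical density relative to buffer-blank wells | Benchmarks: DMSO with and without IMP-1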
VIM-2 inh = blocks Pseudomonas aeruginosa VIM-2 metallo-beta-lactamase. purified VIM-2, nitrocefin hydrolysis, epi-absorbance fluorescence. actives 0.89% (n = 290,000). inhibition, % at 5.6 µM. AID 1527;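 active = inhibition above the mean of all tested compounds plus 3 SD, cutoff set per screening run, cut at about 7.5% in these data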;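 note: red hydrolysis product quenches plate fluorescence so inhibitors raise well fluorescence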
IMP-1 inh-2 = blocks IMP-1 metallo-beta-lactamase in VIM-2 selectivity screen; shares compounds with VIM-2 inh; purified IMP-1, nitrocefin hydrolysis, epi-absorbance fluorescence; inhibition, % at 5.6 µM; 1,300 tested, under 10 active; AID 1856; call rule not given here
VIM-2 FRET inh = counter-screen for VIM-2 inhibitors: epi-absorbance artifacts via FRET; purified VIM-2, CCF2 FRET substrate hydrolysis; shares compounds with VIM-2 inh; inhibition, % at 5.6 µM; actives 23% (n = 1,300); AID 1857;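 active = inhibition above the mean of all tested compounds plus 3 SD, cut at about 19% in these data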
TEM-1 counter = TEM-1 inhibition, counter-screen for VIM-2 inhibitors; shares compounds with VIM-2 inh; AID 1866; inhibition, % at 5.6 µM; actives 3% (n = 1,300); Purified TEM-1, nitrocefin hydrolysis, epi-absorbance fluorescence;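 active = inhibition above that campaign's mean inhibition plus 3 SD, cut at about 0.46% in these data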
VIM-2 confirm 2 = confirmation of P. aeruginosa VIM-2 metallo-beta-lactamase inhibitors; shares compounds with VIM-2 inh; purified VIM-2, nitrocefin hydrolysis, epi-absorbance; inhibition, % at 5.6 µM; actives 96% (n = 1,300); AID 2187;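 active = inhibition of the VIM-2 beta-lactamase enzyme above about 11% from the earlier first-round screen, limit read from the data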
Large screens that a line does not name were inactive (follow-up assays come after a bar, where shown). In the library only some 4.7% were active in any assay of this set; here they are far more common.

Cc1c(Br)cc(C(=O)OC2CCN(C)CC2)c(C)c1C	VIM-2 inh 13 | IMP-1 inh-2 inactive | VIM-2 FRET inh inactive | TEM-1 counter inactive | VIM-2 confirm 2 17
Cc1cccc(C(=O)c2ccccc2C(=O)O)c1O	VIM-2 inh 21.7 | IMP-1 inh-2 inactive | VIM-2 FRET inh 30.0 | TEM-1 counter inactive | VIM-2 confirm 2 16.7
COc1ccccc1N(C)S(=O)(=O)c1ccc(C(=O)N2CCCC(C(F)(F)F)C2)cc1 (stereo unspecified)	none (no result: IMP-1 inh-1, VIM-2 inh)
Cc1cccc(-n2c(-c3csc4ccccc34)n[nH]c2=S)c1	none
S=c1[nH]nc(-c2ccco2)n1C1CCCCC1	VIM-2 inh 25 | IMP-1 inh-2 inactive | VIM-2 FRET inh 52 | TEM-1 counter inactive | VIM-2 confirm 2 34
CC(NC(=O)CSc1nc2c(c(C(F)(F)F)n1)CCc1ccccc1-2)c1ccccc1 (stereo unspecified)	none
CCOC(=O)N1CCN(c2cc3[nH]c(=S)[nH]c3cc2F)CC1	none
COc1ccc(CCNC(=O)c2cccc(Br)c2)cc1OC	none
Cc1cccc(-c2cc3nc(C)c(C)c(NCCCn4ccnc4)n3n2)c1	VIM-2 inh 35 | IMP-1 inh-2 inactive | VIM-2 FRET inh inactive | TEM-1 counter inactive | VIM-2 confirm 2 49
COc1ccc2[nH]c(C(=O)N/N=C/c3ccccc3OC)cc2c1	none
O=C(NCc1nnc2c3ccccc3c(-c3ccccc3)nn12)c1ccccc1Cl	VIM-2 inh 17 | IMP-1 inh-2 inactive | VIM-2 FRET inh inactive | TEM-1 counter inactive | VIM-2 confirm 2 27
CCOC(=O)c1sc2nc(C)nc(NCc3cccnc3)c2c1C	VIM-2 inh 24 | IMP-1 inh-2 inactive | VIM-2 FRET inh inactive | TEM-1 counter inactive | VIM-2 confirm 2 50
CN(C)CCNC(=O)c1onc(CSc2ccncc2)c1C(=O)NCCN(C)C	none (no result: IMP-1 inh-1, VIM-2 inh)
O=C(CN1C(=O)/C(=C2/SC(=S)N(CCS(=O)(=O)O)C2=O)c2ccccc21)Nc1cccc(C(F)(F)F)c1	none (no result: aSyn UTR inh, IMP-1 inh-1, VIM-2 inh)
O=C(CCC(=O)Nc1ccccc1Cl)NNC(=O)Nc1cccc([N+](=O)[O-])c1	none
COc1ccc(-c2n[nH]c(=S)n2-c2ccc3c(c2)OCCO3)cc1OC	VIM-2 inh 18 | IMP-1 inh-2 inactive | VIM-2 FRET inh 50 | TEM-1 counter inactive | VIM-2 confirm 2 31
COc1ccc2cc(C(=O)N3CCC(Cc4ccccc4)CC3)[nH]c2c1	none
C[n+]1cccc(/C=N/Nc2nc(Cl)c(C#N)c(Cl)c2Cl)c1	VIM-2 inh 41 | IMP-1 inh-2 inactive | VIM-2 FRET inh 32 | TEM-1 counter inactive | VIM-2 confirm 2 57
Cc1ccc(S(=O)(=O)N[C@H](C(=O)N2CCC(C(=O)N[C@@H](CC(=O)O)C(=O)O)CC2)C(C)C)cc1	none
FC(F)(F)c1cc(CCN2CCNC[C@@H]2c2ccccc2)cc(C(F)(F)F)c1	none (no result: aSyn UTR inh, IMP-1 inh-1, VIM-2 inh)
COc1ccccc1NS(=O)(=O)c1cc(C(=O)N2CCN(C/C=C/c3ccccc3)CC2)ccc1C	none
C=C(C)Cc1c(C)c(C#N)c2nc3ccccc3n2c1NCCCN(C)C	VIM-2 inh 29.3 | IMP-1 inh-2 inactive | VIM-2 FRET inh inactive | TEM-1 counter inactive | VIM-2 confirm 2 45.1
Cn1c(SCC(=O)O)nc2sc3c(c2c1=O)CCC3	VIM-2 inh 13.9 | IMP-1 inh-2 inactive | VIM-2 FRET inh 30.1 | TEM-1 counter inactive | VIM-2 confirm 2 21.8
CCSc1nncn1/N=C/c1ccc(OC)c(OC)c1	VIM-2 inh 23.9 | IMP-1 inh-2 inactive | VIM-2 FRET inh inactive | TEM-1 counter inactive | VIM-2 confirm 2 41.3
O=C1Nc2cc(C(=O)NCCCN3CCCC3)ccc2S/C1=C\c1ccccc1	VIM-2 inh 14 | IMP-1 inh-2 inactive | VIM-2 FRET inh 32 | TEM-1 counter inactive | VIM-2 confirm 2 23
COc1ccc(Cl)cc1NC(=O)C[n+]1cccc(C)c1	none
CCOC(=O)CSc1nc(-c2ccccn2)ncc1OC	VIM-2 inh 17 | IMP-1 inh-2 inactive | VIM-2 FRET inh inactive | TEM-1 counter inactive | VIM-2 confirm 2 25
Cc1cc(S(=O)(=O)NCC(c2ccc(F)cc2)N2CCN(C)CC2)ccc1F (stereo unspecified)	none (no result: IMP-1 inh-1, VIM-2 inh)
O=C(COc1cc(F)ccc1[N+](=O)[O-])NCCN1C(=O)CSC1=O	none (no result: aSyn UTR inh, IMP-1 inh-1, VIM-2 inh)
Cc1nn2c(NCCCn3ccnc3)cc(C(C)C)nc2c1-c1ccccc1	VIM-2 inh 20 | IMP-1 inh-2 inactive | VIM-2 FRET inh inactive | TEM-1 counter inactive | VIM-2 confirm 2 29
O=[N+]([O-])c1ccccc1/C=C/C=N/n1c(-c2ccccc2F)n[nH]c1=S	VIM-2 inh 13.5 | IMP-1 inh-2 inactive | VIM-2 FRET inh 33.7 | TEM-1 counter inactive | VIM-2 confirm 2 21.2
Cc1c(C)c2ccc(OCC(=O)NC3CCN(Cc4ccccc4)CC3)c(C)c2oc1=O	VIM-2 inh 21.2 | IMP-1 inh-2 inactive | VIM-2 FRET inh inactive | TEM-1 counter inactive | VIM-2 confirm 2 31.0
CCOC(=O)C1(CCOc2ccccc2)CCN(Cc2cccc(OC)c2O)CC1	none
CCOC(=O)C1CCCN(C(=O)CSc2nnnn2C)C1 (stereo unspecified)	none (no result: aSyn UTR inh, IMP-1 inh-1, VIM-2 inh)
COc1ccc(-c2nn(-c3ccccc3)cc2C(=O)O)cc1	none
CC(=O)N1CCN(S(=O)(=O)c2ccc(C)cc2)C1c1ccc(N(C)C)cc1 (stereo unspecified)	VIM-2 inh 30.7 | IMP-1 inh-2 inactive | VIM-2 FRET inh 50.9 | TEM-1 counter inactive | VIM-2 confirm 2 37.0
CC(C(=O)O)c1cccc(C(=O)c2ccccc2)c1 (stereo unspecified)	VIM-2 inh 18 | IMP-1 inh-2 inactive | VIM-2 FRET inh 52 | TEM-1 counter inactive | VIM-2 confirm 2 34
NC(=O)c1cnn2c(C(F)(F)F)cc(-c3ccc(F)cc3)nc12	VIM-2 inh 16 | IMP-1 inh-2 inactive | VIM-2 FRET inh inactive | TEM-1 counter inactive | VIM-2 confirm 2 16
O=C(CCNS(=O)(=O)c1ccccc1F)OCc1ccccc1Cl	none (no result: aSyn UTR inh, IMP-1 inh-1, VIM-2 inh)
O=C(/C=C\Nc1ccc2c(c1)OCO2)c1ccc2c(c1)OCO2	none
Cn1c2ccccc2c2nnc(SCc3ccc4nonc4c3)nc21	none
